Experimental data reported in ChEMBL document CHEMBL2040826, “Design, synthesis and antiviral activity of novel pyridazines” (Eur J Med Chem, 2012).

How the values were obtained:
Tobacco mosaic virus [1] = assay: In vivo antiviral activity against TMV assessed as curative effect at 500 ug/ml; type: functional
Tobacco mosaic virus [2] = assay: In vivo antiviral activity against TMV assessed as inactivation effect at 500 ug/ml; type: functional
Tobacco mosaic virus [3] = assay: In vitro antiviral activity against TMV at 500 ug/ml; type: functional
[4] = Cytotoxicity against human TZM-bl cells at 10 uM after 48 hrs by MTT assay; type: cell-based
[5] = tested on: Human immunodeficiency virus; assay: Antiviral activity against HIV infected in human TZM-bl cells at 10 uM after 48 hrs by measuring luciferase activity by luminometer analysis; type: functional; details: Human immunodeficiency virus 1, TZM-bl
In short: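 TZM-bl cells seeded at 10⁴ cells/well; samples (from DMSO stocks) added next day, then pseudotyped HIV; final DMSO 2%. Incubated 48 h at 37 °C in humidified CO₂. Steady-glow luciferase substrate added, lysis 20 min in dark, luminescence read. AZT and MK-0518 as positive controls; expressed as percent inhibition.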

Tobacco mosaic virus [6] = assay: In vivo antiviral activity against TMV assessed as protection effect at 500 ug/ml; type: functional

Compound | Activity (Tobacco mosaic virus [1]) [%] | Activity (Tobacco mosaic virus [2]) [%] | inhibition at 500 µg/mL (Tobacco mosaic virus [3]) [%] | Activity [4] | inhibition at 10 µM [5] [%] | Activity (Tobacco mosaic virus [6]) [%]
COC(=O)c1c(C(F)(F)F)nn(-c2ccccc2)c(=O)c1O | 10.7 | 18.9 | 15.5 | Non-toxic | -0.75 | 11.4
O=c1c(O)cc(C(F)(F)F)nn1-c1ccccc1 | 14.8 | 0 | 0 | Non-toxic | 6.33 | 7.6
COC(=O)c1c(C(F)(F)F)nn(-c2ccccc2)c(=O)c1OC | 12.5 | 16.5 | 20 | Non-toxic | 5.9 | 19.2
O=C(NCc1ccc(F)cc1)c1c(C(F)(F)F)nn(-c2ccccc2)c(=O)c1O | 30.2 | 36.7 | 38.5 | Non-toxic | 27.9 | 32.6
COC(=O)c1c(C(F)(F)F)nn(-c2ccc(F)cc2)c(=O)c1O |  |  |  | Non-toxic | 1.3 | 
O=c1c(O)cc(C(F)(F)F)nn1-c1ccc(F)cc1 |  |  |  | Non-toxic | -11.6 | 
COC(=O)c1c(C(F)(F)F)nn(-c2ccc(F)cc2)c(=O)c1OC | 18.6 | 7.5 | 22.5 | Non-toxic | 7.34 | 11.7
O=C(NCc1ccc(F)cc1)c1c(C(F)(F)F)nn(-c2ccc(F)cc2)c(=O)c1O | 17.4 | 10.3 | 18.6 | Non-toxic | 19.5 | 15.6
O=C(NCc1ccc(F)cc1)c1c(C(F)(F)F)nn(-c2ccc(F)cc2)c(=O)c1NCc1ccc(F)cc1 | 34 | 30.2 | 28.5 | Non-toxic | 19.5 | 31.3
COC(=O)c1c(C(F)(F)F)nn(Cc2ccc(F)cc2)c(=O)c1OC | 10.3 | 11.2 | 27.5 | Non-toxic | 13.9 | 20.2
O=C(NCc1ccc(F)cc1)c1c(C(F)(F)F)nn(Cc2ccc(F)cc2)c(=O)c1O | 21.7 | 21.4 | 30 | Non-toxic | 29.3 | 28.3
COC(=O)c1c(C(F)(F)F)nn(Cc2ccccn2)c(=O)c1O | 9.3 | 18.3 | 21.3 | Non-toxic | 5.41 | 16.7
COC(=O)c1c(C(F)(F)F)nn(Cc2ccccn2)c(=O)c1OC | 0 | 0 | 0 | Non-toxic | 20.2 | 15.2
O=C(NCc1ccc(F)cc1)c1c(C(F)(F)F)nn(Cc2ccccn2)c(=O)c1O | 7.6 | 5.2 | 10 | Non-toxic | 2.99 | 18.6
COC(=O)c1c(C(F)(F)F)nn(Cc2cccnc2)c(=O)c1OC |  |  |  | Non-toxic | 19.5 | 
O=C(NCc1ccc(F)cc1)c1c(C(F)(F)F)nn(Cc2cccnc2)c(=O)c1O | 12.8 | 18.2 | 7.5 | Non-toxic | 7.31 | 18.9
COC(=O)c1c(C(F)(F)F)nn(CC2CCCO2)c(=O)c1OC (stereo unspecified) | 0 | 19.7 | 13.6 | Non-toxic | 9.3 | 10.3

Compound | Activity (Tobacco mosaic virus [1]) [%] | Activity (Tobacco mosaic virus [2]) [%] | inhibition at 500 µg/mL (Tobacco mosaic virus [3]) [%] | Activity [4] | inhibition at 10 µM [5] [%] | Activity (Tobacco mosaic virus [6]) [%]
O=C(NCc1ccc(F)cc1)c1c(C(F)(F)F)nn(CC2CCCO2)c(=O)c1O (stereo unspecified) | 0 | 13.2 | 0 | Non-toxic | -3.02 | 0
COC(=O)c1c(C(F)(F)F)nn(Cc2ccco2)c(=O)c1OC | 7.2 | 0 | 8.5 | Non-toxic | -3.39 | 0
O=C(NCc1ccc(F)cc1)c1c(C(F)(F)F)nn(Cc2ccco2)c(=O)c1O |  |  |  | Non-toxic | 13 | 
COC(=O)c1c(C(F)(F)F)nn(Cc2cccs2)c(=O)c1OC | 19.5 | 15.1 | 12.4 | Non-toxic | 37 | 10
O=C(NCc1ccc(F)cc1)c1c(C(F)(F)F)nn(Cc2cccs2)c(=O)c1O | 14.2 | 0 | 0 | Non-toxic | -7.5 | 0
O=C(NCc1ccc(F)cc1)c1c(C(F)(F)F)nn(Cc2cccs2)c(=O)c1NCc1ccc(F)cc1 | 23.6 | 19.5 | 30 | Non-toxic | 12.7 | 24.7
COC(=O)c1c(C(F)(F)F)nn(C)c(=O)c1OC | 26.5 | 27.3 | 25 | Non-toxic | -4 | 20.5
Cn1nc(C(F)(F)F)c(C(=O)NCc2ccc(F)cc2)c(O)c1=O | 28.4 | 25.4 | 19.6 | Non-toxic | -3.5 | 32.8
Cn1nc(C(F)(F)F)c(C(=O)NCc2ccc(F)cc2)c(NCc2ccc(F)cc2)c1=O | 11.3 | 23.9 | 8.6 | Non-toxic | 53.5 | 17.5
COC(=O)c1c(C(F)(F)F)nn(C/C=C/c2ccccc2)c(=O)c1OC | 29.8 | 23.7 | 20.3 | Non-toxic | -19.4 | 22.9
O=C(NCc1ccc(F)cc1)c1c(C(F)(F)F)nn(C/C=C/c2ccccc2)c(=O)c1O | 10.2 | 0 | 18.4 | Non-toxic | -27.2 | 12.2
COC(=O)c1c(C(F)(F)F)nn(C(C)(C)C)c(=O)c1OC | 6.3 | 0 | 0 | Non-toxic | -6.5 | 5.7
CC(C)(C)n1nc(C(F)(F)F)cc(NCc2ccc(F)cc2)c1=O | 20.2 | 15.3 | 26.2 | Non-toxic | 41.9 | 30.2
CC(C)(C)n1nc(C(F)(F)F)cc(O)c1=O | 27.2 | 18.6 | 31.7 | Non-toxic | -11.6 | 23.1
Cc1nnc(C(=O)NC(C)(C)c2nc(C(=O)NCc3ccc(F)cc3)c(O)c(=O)n2C)o1 [RALTEGRAVIR POTASSIUM] |  |  |  |  | 95.1 | 
NC(=O)c1ncn([C@@H]2O[C@H](CO)[C@@H](O)[C@H]2O)n1 [RIBAVIRIN] | 32.7 | 34.2 | 38.5 |  |  | 39.6
Cc1cn([C@H]2C[C@H](N=[N+]=[N-])[C@@H](CO)O2)c(=O)[nH]c1=O [ZIDOVUDINE] |  |  |  |  | 100 | 
